PERK inhibitor = blocks human PERK kinase. Q9NZJ5. 220,000 compounds, 0.17% hits. AID 1416. CHO PERK-DD fusion, SEAP luminescence translation reporter. inhibition, % at 5.6 µM;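 active means inhibition above the mean inhibition of all tested compounds plus 3 SD, set separately per screening campaign, cut at about 2.9% in these data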;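 further: PERK kinase domain activated by AP20187 dimerizer at 100 nM; 0% = DMSO with dimerizer and 100% = rapamycin at 8.4 µM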
STAT3 act = activators of IL-6 induced STAT3 signaling. U3A cells, IL-6 STAT3-luciferase reporter, luminescence; 100% = signal with IL-6 EC80 alone. activation (% of control), % at 5.6 µM. 190,000 compounds, 0.91% hits. AID 871;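 active means activation above the screen-wide mean of compound activation plus 3 SD, cut at about 130% in these data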;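 further: 0% = background luminescence of wells with medium and substrate only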
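Material: human STAT1-deficient U3A cells with stable STAT3-luciferase reporter / Probe or stimulus: IL-6 stimulus at 33 ng/mL final / Schedule: 1 h compound pre-exposure, 6 h IL-6 stimulation, 37 °C / Technique: luminescence / Read-out basis: percent of IL-6-only median luminescence / Control set: IL-6-only high control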
STAT1 inh = inhibitors of IFN-gamma induced STAT1 signaling; NIH 3T3 STAT1-luciferase reporter, luminescence; inhibition, % at 5.5 µM; 200,000 compounds, 0.35% hits;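 active means inhibition above a set limit, the mean inhibition across all tested compounds plus 3 SD, cut at about 34% in these data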;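 further: 0% = IFN-gamma with DMSO and 100% = IFN-gamma with 300 µM nifuroxazide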
STAT3 blocker = reduces IL-6 driven STAT3 reporter signal; U3A cells, IL-6 STAT3-luciferase reporter, luminescence; host cell line lacks STAT1; inhibition, % at 5.5 µM; 190,000 compounds, 0.89% hits;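 active means inhibition above the mean inhibition across all screened compounds plus 3 SD, cut at about 44% in these data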;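 further: 0% = DMSO only wells and 100% = 100 µM nifuroxazide control wells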
An asterisk follows results filed as active; . = not tested or not shown. Shown are actives, neighbours in structure and some others; about 1.8% of the full set was active somewhere.

SMILES	PERK inhibitor	STAT3 act	STAT1 inh	STAT3 blocker
Cc1ccc(-c2noc(-c3ccoc3C)n2)cc1	1	138*	-59	-43
COc1nnc(-c2ccccc2)s1	0	104	-3	-7
C=CCSc1nc2ccccc2c(=O)[nH]1	3.0*	94	-5	16
CCCN1CCN(C(=O)Cn2cnc3ccc(S(=O)(=O)N4CCC(C)CC4)cc3c2=O)CC1	-1	95	-6	8
S=c1[nH]nc(C2COc3ccccc3O2)o1 (stereo not given)	3.0*	100	-2	5
CCS(=O)(=O)Nc1ccc(C2=NN(C(=O)c3ccco3)C(c3cccc(F)c3)C2)cc1 (stereo not given)	2	90	63*	17
Cc1ccccc1OCC(=O)Nc1cccc(C(=O)O)c1	2	9	97*	103*
CC1=CC2=NC(=O)/C(=C\c3cc(C)n(-c4ccccc4F)c3C)C(=N)N2O1	1	113	-2	-17
CC(=O)c1c(C)[nH]c(C(=O)OCCCCN2C(=O)c3ccccc3C2=O)c1C	-1	32	33	86*
O=C(O)C(=O)/C(=C\c1ccc(Cl)cc1)c1ccc2ccccc2n1	1	147*	-34	-45
Cc1c(C(=O)Nc2nc3ccccc3[nH]2)oc2ccc(Br)cc12	0	86	-15	12
O=C(O)c1ccc(-c2nc(-c3ccccc3)c(-c3cccs3)[nH]2)cc1	4.3*	.	.	.
O=C(COC(=O)c1ncc(Cl)c(Cl)c1Cl)Nc1ccccc1OC(F)F	0	134*	-2	-40
Cc1cccc(OCCC(=O)NCC(c2ccco2)N2CCCCC2)c1 (stereo not given)	0	106	2	-7
C=CCCCCCCCCc1nc(SCC(=O)O)n[nH]1	3.0*	.	.	.
CN(c1cccc(NC(=O)c2ccc(Cl)c(S(=O)(=O)Nc3ccccc3)c2)c1)S(C)(=O)=O	0	89	45*	20
CCOC(=O)c1cc(C#N)c(SCc2ccc(C#N)cc2)nc1C	-1	136*	-4	-36
O=C(Cn1cc2c(n1)CCCC2)NCC1CCCO1 (stereo not given)	3.2*	104	-2	5
Cc1ccc(N(C(=O)CNC(=O)c2ccco2)C(C(=O)NC2CCCC2)c2cccnc2)cc1C (stereo not given)	0	104	-8	1
Cc1ccc(N2CC(C(=O)Nc3cc(C)on3)CC2=O)cc1 (stereo not given)	2.9*	111	6	-1
Cc1ccc(Nc2cc(C)nc(N3CCOCC3)n2)cc1	0	134*	-17	-34
CC(C)(C)c1ccc(C2CC2C(=O)N/N=C\c2ccc[nH]2)cc1 (stereo not given)	1	42	46*	71*
Cc1ccc(-n2nnnc2SCn2nnc3ccccc3c2=O)cc1	0	108	-7	-5
CCc1cc(=O)[nH]c(-n2[nH]c(-c3ccccc3)cc2=O)n1	1	98	2	5
Cc1ccc(NC(=O)Cn2cccc2)cc1Cl	2.9*	76	0	32
SMILES	PERK inhibitor	STAT3 act	STAT1 inh	STAT3 blocker
CC(=O)c1ccc2c3c(cccc13)C(=O)N(CCc1ccccc1)C2=O	0	183*	-36	-101
CC1(C)Cc2nc3nc(SCC(=O)Nc4ccccc4)nc(N)c3cc2CO1	1	99	-5	8
COCCCN(CC(=O)Nc1ccc(N2CCOCC2)cc1)S(=O)(=O)c1ccc(Cl)cc1	-1	101	-5	0
COC(=O)c1ccccc1NC(=O)C(=O)NCc1ccncc1	1	98	-6	7
C1=C(c2cccc3ccccc23)N2CCN=C2S1	0	150*	10	-54
O=C(Nc1cccc(C(=O)O)c1)Nc1ccccc1Cl	1	29	79*	89*
Cc1cc(N=Nc2c(O)c3ccccc3[nH]c2=O)ccc1N=Nc1ccc(C(=O)N(C)C)cc1	1	.	.	.
N#Cc1ccsc1NC(=O)c1ccc(Cl)c([N+](=O)[O-])c1	4.3*	.	.	.
O=C1C(=O)N(Cc2ccccc2)C(=O)N1CCN1C(=O)c2ccccc2C1=O	1	104	11	0
COc1cc2c(cc1NC(=O)C(C)Sc1nc3ccccc3n1C)oc1ccccc12 (stereo not given)	0	119	4	-22
O=C(CSc1ccc(Br)cc1)N1CCN(C(=O)c2ccco2)CC1	2	104	-2	-2
Cc1ccc(C(=O)Nc2cnc3ccccc3c2)cc1	-2	9	91*	110*
O=C(N/N=C/c1ccc[nH]1)c1ccc(COc2cccc3cccnc23)cc1	1	42	-15	70*
